ChEMBL document CHEMBL2010771, “Studies toward novel peptidomimetic inhibitors of thioredoxin-thioredoxin reductase system” (J Med Chem, 2012)
The source made the active and inactive calls. The rule behind the calls is not given here.

How the values were obtained:
EMT6 [1] = test: Cytotoxicity against mouse EMT6 cells after 72 hrs by crystal violet staining; format: functional; details: EMT6, 72 h, read-out: LD50 (the source's name)
[2] = Inhibition of human recombinant Trx1/TrxR assessed as reduction in number of free thiols from reduced insulin after 30 mins by insulin reduction assay
Summary of the method: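 At least seven compound concentrations. Incubated 30 min at 37 °C, stopped with 8 mM DTNB in 8 M guanidine HCl, A412. IC50 from four-parameter logistic fit. Triplicates, mean ± SD, n ≥ 3.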

[3] = Cytotoxicity against mouse PancO2 cells after 72 hrs by crystal violet staining; format: functional; details: read-out: LD50 (the source's name)
[4] = Cytotoxicity against mouse bone marrow cells after 72 hrs by XTT assay; format: cell-based, Bone marrow cell; details: read-out: LD50
Summary of the method: (§1)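 hPBMC were isolated from healthy donors on Histopaque 1077 and kept in RPMI. Bone marrow came from female BALB/c mice and was cultured in Iscove's medium with 10% FBS and 100 U IL-3. After compound exposure, cells got XTT at 0.3 mg/mL for 4 h, read at A490 against 690 nm. Viability is % of DMSO controls; n ≥ 3.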

T-24 = test: Cytotoxicity against human T24 cells after 72 hrs by crystal violet staining; format: functional; details: T-24, 72 h, read-out: LD50 (the source's name)
Raji [5] = test: Induction of Trx protein expression in human Raji cells at 10 to 20 uM after 4 to 8 hrs by Western blot analysis; format: functional, cell-based
Summary of the method: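 Raji cells exposed to compound for 4 and 8 h, washed and lysed in 0.1% NP40 with protease inhibitors. Equal protein (BCA) run on 15% SDS-PAGE and blotted to nitrocellulose, blocked in TBST with 5% BSA. Probed overnight with rabbit anti-thioredoxin and mouse anti-tubulin, then HRP secondaries for 45 min. ECL luminol/coumaric acid detection.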

[6] = Cytotoxicity against mouse B78 cells after 72 hrs by crystal violet staining; format: functional; details: B78, 72 h, read-out: LD50 (the source's name)
K562 = test: Cytotoxicity against human K562 cells after 72 hrs by MTT assay; format: functional; details: K562, 72 h, read-out: LD50 (the source's name)
Summary of the method: (§2)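 Suspension cells were grown in RPMI-1640 with 10% heat-inactivated FBS and exposed to compound for 72 h with DMSO ≤1%. MTT (5 mg/mL solution) was added for 4 h, then plates were centrifuged, cells lysed in DMSO and read at A570. Viability is % of solvent controls, background-corrected; n ≥ 3.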

Mus musculus [7] = test: Toxicity in mouse EMT6 cells allografted BALB/c mouse assessed as change in body weight at 14 mg/kg, ip qd for 7 days measured on day 5; format: organism-based; design: dose 14 mg/kg, route intraperitoneal; details: in vivo, 168 h
Summary of the method: (§3)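 BALB/c mice, 8−12 weeks old, inoculated sc with 3.5 × 10^5 EMT6 cells into the depilated right thigh. Intraperitoneal dosing in DMSO began on day 7, when tumors reached a longer diameter of 5−7 mm, and was given daily. Controls received ip DMSO. Tumor volume was followed by calipers as longer × shorter²/2. Survival and body weight were monitored.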

CT26 = test: Cytotoxicity against wild type mouse CT26 cells after 72 hrs by crystal violet staining; format: functional; details: CT26, 72 h, read-out: LD50 (the source's name)
Ramos = test: Cytotoxicity against human Ramos cells after 72 hrs by MTT assay; format: functional; details: read-out: LD50 (the source's name); summary of the method: as §2
Mus musculus [8] = test: Toxicity in mouse EMT6 cells allografted BALB/c mouse assessed as mortality at 14 mg/kg, ip qd for 7 days measured on day 5; format: organism-based; design: dose 14 mg/kg, route intraperitoneal; details: in vivo, 168 h; summary of the method: as §3
[9] = Cytotoxicity against mouse MEF cells; format: cell-based; details: read-out: LD50 (the source's name)
Summary of the method: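 Fibroblasts came from BALB/c embryos at E13.5 by 0.2% trypsin digestion at 37 °C for 10 min and were cultured in DMEM. Viability is % of solvent controls with DMSO ≤1%; n ≥ 3.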

[10] = Cytotoxicity against human PBMC cells after 72 hrs by XTT assay; format: cell-based; details: read-out: LD50; summary of the method: as §1
Raji [11] = test: Cytotoxicity against human Raji cells after 72 hrs by MTT assay; format: functional; details: read-out: LD50 (the source's name); summary of the method: as §2
Raji [12] = test: Induction of Trx mRNA expression in human Raji cells at 5 to 10 uM after 4 to 24 hrs by RT-PCR analysis; format: functional, cell-based
Mus musculus [13] = test: Toxicity in mouse EMT6 cells allografted BALB/c mouse assessed as mortality at 40 to 80 mg/kg, ip qd for 7 days; format: organism-based; design: dose 40-80 mg/kg, route intraperitoneal; details: in vivo, 168 h; summary of the method: as §3
[14] = molecular target: T1, Thioredoxin (Homo sapiens) (UniProt P10599); test: Inhibition of thioredoxin in human HeLa cells cotransfected with p-AP1-luc assessed as inhibition of ionomycin-induced AP-1 promoter activity after 6 hrs by luciferase reporter assay; format: cell-based
T1 sequence (whole entry): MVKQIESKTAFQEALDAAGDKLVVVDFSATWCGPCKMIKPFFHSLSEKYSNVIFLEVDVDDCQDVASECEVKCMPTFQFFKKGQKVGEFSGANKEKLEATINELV
Summary of the method: (§4)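 HeLa cells nucleofected with 2 μg NF-κB- or AP-1-luciferase plasmid plus CMV-Renilla, then cultured 48 h. NF-κB: TNF (10 ng/mL) + IFN-γ (100 U) together with compound for 6 h. AP-1: 4 h in medium without FBS or antibiotics, then ionomycin (1 μM) together with compound for 6 h. Dual-luciferase read-out, firefly normalized to Renilla. Triplicates, n ≥ 3, Student's t test.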

Raji [15] = test: Inhibition of Trx1/TrxR in human Raji cells after 4 hrs by insulin reduction assay; format: cell-based
Summary of the method: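 Raji cells incubated with compound for 4 h, washed three times with PBS and lysed in 0.1% NP40 with protease inhibitors. Protein measured by BCA. Trx activity determined in 10 μg of total protein by kit insulin reduction with TrxR/NADPH for 20 min at 37 °C, then DTNB/guanidine stop and A412. Triplicates, n = 3, SD.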

EMT6 [16] = test: Antitumor activity against mouse EMT6 cells allografted in BALB/c mouse assessed as prolongation of host survival time at 80 mg/kg, ip qd for 7 days; format: functional, organism-based; design: dose 80 mg/kg; summary of the method: as §3
[17] = Chemical stability of the compound in 0.01 M PBS buffer at pH 7.4 after 5 hrs by RP-HPLC analysis; format: physicochemical; details: read-out: Stability
Summary of the method: (§5)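 Stock in DMSO (5 mg/mL) diluted about 100-fold into 0.01 M PBS pH 7.4 prewarmed to 37 °C, then held at 37 °C for up to 7 days. At each time point, 100 μL aliquots were mixed with 200 μL ethanol, chilled at 4 °C for 15 min, centrifuged and stored at −20 °C. Samples were quantified by RP-HPLC (C18, acetonitrile/water, 230 nm) against standard curves of at least five dilutions. Triplicates, n = 3.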

[18] = molecular target: T1, Thioredoxin (Homo sapiens); test: Inhibition of thioredoxin in human HeLa cells assessed as decrease of H2O2 scavenging activity by measuring CM-H2DCFDA fluorescence at 10 uM after 4 hrs by flow cytometeric analysis; format: cell-based
Summary of the method: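 HeLa cells treated 4 h with 10 or 20 μM compound, then trypsinized and resuspended in PBS. H2O2 added to 1 mM final for 10 min, then 1 μL of 5 mM CM-H2DCFDA for 15 min at 37 °C. Cells washed twice and 10^4 cells analyzed by flow cytometry. Triplicates, n = 3, Student's t test.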

[19] = Chemical stability of the compound in 0.01 M PBS buffer at pH 7.4 after 7 days by RP-HPLC analysis; format: physicochemical; details: pH 7.4, 168 h; summary of the method: as §5
[20] = molecular target: Thioredoxin reductase (Homo sapiens) (UniProt Q16881+Q9NNW7+Q86VQ6); details: 2.5 to 20 uM
[21] = molecular target: T1, Thioredoxin (Homo sapiens); test: Inhibition of human recombinant Trx-1 expressed in Escherichia coli at 2.5 to 20 uM by insulin reduction assay in presence of thioredoxin reductase; details: TDE = time-dependent effect
Summary of the method: (§6)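 Human recombinant His-tagged Trx purified by Ni affinity and gel filtration, then dialyzed free of DTT. Trx was prereduced with TrxR and NADPH for 20 min, then preincubated with compound (2.5−20 μM) for 0−90 min at 37 °C. Reaction ran 30 min at 37 °C in Tris-HCl/EDTA pH 7.6. DTNB stop, A412. Triplicates, SD.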

[22] = molecular target: T1, Thioredoxin (Homo sapiens); test: Inhibition of thioredoxin in human HeLa cells cotransfected with p-NFkB-luc assessed as inhibition of TNF/IFN-gamma-induced activation of NF-kB after 6 hrs by luciferase reporter assay; format: cell-based; summary of the method: as §4
[23] = Chemical stability of the compound in 0.01 M PBS buffer at pH 7.4 after 4 days by RP-HPLC analysis; format: physicochemical; details: pH 7.4, 96 h; summary of the method: as §5
[24] = molecular target: T1, Thioredoxin (Homo sapiens); test: Inhibition of human recombinant Trx-1 expressed in Escherichia coli after 30 to 90 mins preincubation by insulin reduction assay in presence of thioredoxin reductase; summary of the method: as §6
Mus musculus [25] = test: Toxicity in mouse EMT6 cells allografted BALB/c mouse assessed as change in body weight at 40 to 80 mg/kg, ip qd for 7 days; format: organism-based; design: dose 40-80 mg/kg, route intraperitoneal; details: in vivo, 168 h; summary of the method: as §3
[26] = molecular target: T1, Thioredoxin (Homo sapiens); test: Binding affinity to human recombinant Trx-1 expressed in Escherichia coli by mass spectrometry analysis
EMT6 [27] = test: Antitumor activity against mouse EMT6 cells allografted in BALB/c mouse assessed as reduction in tumor growth at 80 mg/kg, ip qd for 7 days; format: functional, organism-based; design: dose 80 mg/kg
Summary of the method: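 BALB/c mice (8−12 wk) inoculated s.c. with 3.5 × 10^5 EMT6 cells into the depilated right thigh. Controls received DMSO ip. Tumor volume measured by calipers as (longer diameter) × (shorter diameter)²/2. Survival also recorded.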

[28] = Solubility of the compound in biological media; format: ADME
[29] = Chemical stability of the compound; format: physicochemical

Compound `C=C(CBr)C(=O)OC` [METHYL BROMOMETHYL ACRYLATE] has a CC50 (EMT6 [1]) greater than 50 µM, an IC50 [2] of 0.44 µM and a CC50 [3] greater than 50 µM.
In the case of `CCC(C)SSc1ncc[nH]1` (stereo unspecified) [PX-12], the CC50 at 72 h [4] is reported as greater than 12.5 µM, the CC50 (EMT6 [1]) is reported as 11.6 µM and the CC50 (T-24) is reported as 4.6 µM. The Activity (Raji [5]) was “Active”, the IC50 [2] was 12.3 µM and the CC50 [6] was 5 µM. For the same compound, the CC50 (K562) was 5.5 µM, the Activity (Mus musculus [7]) was “Toxic” and the CC50 (CT26) was 5.2 µM. The CC50 (Ramos) was 3.4 µM, the Activity (Mus musculus [8]) was “Toxic” and the CC50 [3] was 3.9 µM. It also gave a CC50 [9] of 2.7 µM, a CC50 at 72 h [10] greater than 25 µM and a CC50 (Raji [11]) of 8.8 µM. For the same compound, the Activity (Raji [12]) was “Active”.
For `COC(=O)C(CBr)CBr`, the CC50 (EMT6 [1]) was greater than 50 µM, the IC50 [2] was 1.2 µM and the CC50 [3] was greater than 50 µM.
In the case of `C=C(COC(=O)c1c(C(F)(F)F)cccc1C(F)(F)F)C(=O)N[C@@H](CC(C)C)C(=O)NCC(=O)OCC`, the Activity (Mus musculus [13]) is reported as “Non-toxic”, the CC50 at 72 h [4] is reported as greater than 12.5 µM and the CC50 (EMT6 [1]) is reported as 5.2 µM. The CC50 (T-24) was 5.6 µM, the Activity (Raji [5]) was “Active” and the inhibition [14] was “Active”. For the same compound, the IC50 [2] was 3.3 µM, the inhibition (Raji [15]) was “Active” and the CC50 [6] was 4.3 µM. For the same compound, the Survival (EMT6 [16]) was “Active”, the remaining at 5 h [17] was 20% and the CC50 (K562) was 4 µM. For the same compound, the inhibition [18] was “Active”, the Stability [19] was “Unstable” and the inhibition [20] was “tde”. For the same compound, the inhibition [21] was “tde”, the CC50 (CT26) was 3.3 µM and the CC50 (Ramos) was 3.7 µM. The inhibition [22] was “Active”, the CC50 [3] was 3.8 µM and the Stability [23] was “Stable”. The CC50 [9] was 2.9 µM, the inhibition [24] was “Dose-dependent effect” and the Activity (Mus musculus [25]) was “Non-toxic”. The Activity [26] was “Active”, the CC50 at 72 h [10] was greater than 25 µM and the CC50 (Raji [11]) was 3.7 µM. For the same compound, the Activity (Raji [12]) was “Active”, the “growth inhibition (GI)” value (EMT6 [27]) was “Active” and the solubility [28] was “soluble”.
`COC(=O)C(C)(CBr)CBr` showed an IC50 [2] greater than 50 µM.
For `C=C(COC(=O)c1c(Cl)cccc1Cl)C(=O)OC`, the CC50 (EMT6 [1]) was greater than 25 µM, the IC50 [2] was 0.2 µM and the Stability [29] was “Unstable”. It also gave a CC50 [3] greater than 25 µM.
`C=C(COS(=O)(=O)c1ccc(C)cc1)C(=O)N(Cc1ccccc1)[C@@H](CC(C)C)C(=O)NCC(=O)OCc1ccccc1` gave a CC50 (EMT6 [1]) greater than 50 µM, an IC50 [2] of 22.3 µM and a CC50 [3] greater than 50 µM.
Compound `C=C(C)C(=O)N(Cc1ccccc1)[C@@H](CC(C)C)C(=O)NCC(=O)OCc1ccccc1` has a CC50 (EMT6 [1]) greater than 50 µM, an IC50 [2] greater than 50 µM and a CC50 [3] greater than 50 µM.
Compound `C=C(CBr)C(=O)N[C@@H](CC(C)C)C(=O)NCC(=O)OCC` has a CC50 (EMT6 [1]) greater than 25 µM, an IC50 [2] of 2.4 µM and a CC50 [3] greater than 50 µM.
